In ChEMBL document CHEMBL1140243, “Synthesis and SAR of 2,3-diarylpyrrole inhibitors of parasite cGMP-dependent protein kinase as novel anticoccidial agents” (Bioorg Med Chem Lett, 2005):

Tests used:
[1] = molecular target: cGMP-dependent protein kinase (Eimeria tenella, UniProt Q8MMZ8); assay: In vitro inhibition of Eimeria tenella cGMP-dependent protein kinase
[2] = test system: Eimeria tenella; assay: Anticoccidial activity (percent reduction in oocyst production) against Eimeria tenella in white leghorn chickens at 100 ppm; format: functional; design: scale not given: the % may be the effect or the level left
Method in brief: (§1)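 White Leghorn chicks were acclimated, then at 3 days old sorted by weight and randomized to medicated or control diets. There were one or two replicates of two birds per treatment. After 24 h of premedication, one bird per replicate got E. acervulina and the other E. tenella, both drug-sensitive laboratory strains. Inocula were sporulated oocysts in tap water, 0.25 mL per bird, giving low-to-moderate infection.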

[3] = test system: Eimeria acervulina; assay: Anticoccidial activity (percent reduction in oocyst production) against Eimeria acervulina in white leghorn chickens at 100 ppm; format: functional; design: scale not given: the % may be the effect or the level left; method in brief: as §1

cGMP-dependent protein kinase, sequence (Q8MMZ8 whole entry): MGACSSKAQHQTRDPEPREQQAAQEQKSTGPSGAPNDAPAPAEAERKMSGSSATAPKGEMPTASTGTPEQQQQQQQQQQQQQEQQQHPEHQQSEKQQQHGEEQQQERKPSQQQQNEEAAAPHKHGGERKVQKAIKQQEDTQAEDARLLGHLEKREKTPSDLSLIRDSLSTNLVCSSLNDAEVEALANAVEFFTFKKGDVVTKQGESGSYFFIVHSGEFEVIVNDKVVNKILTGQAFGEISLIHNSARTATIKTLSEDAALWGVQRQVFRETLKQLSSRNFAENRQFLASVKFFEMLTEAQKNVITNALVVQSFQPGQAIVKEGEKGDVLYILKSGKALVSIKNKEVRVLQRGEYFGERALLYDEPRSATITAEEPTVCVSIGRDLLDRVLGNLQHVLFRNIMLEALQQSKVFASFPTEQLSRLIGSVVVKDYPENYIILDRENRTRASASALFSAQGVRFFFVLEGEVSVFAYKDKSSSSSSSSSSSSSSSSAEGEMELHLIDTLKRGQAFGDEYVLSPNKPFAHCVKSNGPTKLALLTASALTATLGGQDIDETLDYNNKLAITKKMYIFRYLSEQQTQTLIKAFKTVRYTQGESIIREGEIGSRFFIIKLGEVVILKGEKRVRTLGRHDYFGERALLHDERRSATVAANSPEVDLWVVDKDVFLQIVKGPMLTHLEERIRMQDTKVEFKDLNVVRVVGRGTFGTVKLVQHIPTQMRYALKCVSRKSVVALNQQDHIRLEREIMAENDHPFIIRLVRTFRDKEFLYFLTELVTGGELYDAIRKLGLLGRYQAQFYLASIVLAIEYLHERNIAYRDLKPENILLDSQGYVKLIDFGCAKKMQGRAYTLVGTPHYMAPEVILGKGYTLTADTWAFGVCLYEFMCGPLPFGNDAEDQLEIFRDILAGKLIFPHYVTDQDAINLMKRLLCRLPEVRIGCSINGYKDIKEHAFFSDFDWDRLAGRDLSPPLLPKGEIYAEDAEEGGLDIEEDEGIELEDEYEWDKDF

Compound	IC50 [1]	Activity [2]	Activity [3]
CN1CCC(c2cc(-c3ccncc3)c(-c3ccc(F)cc3)o2)CC1	2.1 nM	<50%	–
Cc1cnccc1-c1cc(C2CCN(C)CC2)[nH]c1-c1ccc(F)cc1	1.7 nM	<50%	<50%
CN1CCC(c2cc(-c3ccncc3)c(-c3ccc(F)c(F)c3)[nH]2)CC1	2 nM	>=80%	<50%
CCCN1CCC(c2cc(-c3ccncc3)c(-c3ccc(F)cc3)[nH]2)CC1	4.2 nM	<50%	<50%
CN1CCC(c2nc(-c3ccc(F)cc3)c(-c3ccncc3)[nH]2)CC1	1.1 nM	>=80%	<50%
CN1CCC(c2cc(-c3ccncc3)c(-c3ccc(F)cc3)nn2)CC1	1000 nM	<50%	<50%
CN1CCC(c2cc(-c3ccncc3)c(-c3ccc(C(F)(F)F)cc3)[nH]2)CC1	55 nM	<50%	<50%
CN1CCC(c2[nH]c(-c3ccc(F)cc3)c(-c3ccncc3)c2Cl)CC1	1.02 nM	–	<50%
CN1CCC(c2cc(-c3cccnc3)c(-c3ccc(F)cc3)[nH]2)CC1	11.7 nM	<50%	–
CN1CCC(c2cc(-c3ccncc3)c(-c3cccc(F)c3)[nH]2)CC1	7.4 nM	<50%	<50%
CN1CCC(c2cc(-c3ccncc3)c(-c3ccc(F)c(Br)c3)[nH]2)CC1	0.15 nM	<50%	<50%
CN1CCC(c2nc(-c3ccc(F)cc3)c(-c3ccncc3)o2)CC1	0.97 nM	>=80%	>=80%
CC(N)CN1CCC(c2cc(-c3ccncc3)c(-c3ccc(F)cc3)[nH]2)CC1 (stereo not drawn)	2 nM	>=80%	>=80%
CN1CCC(c2cc(-c3ccc(F)cc3)c(-c3ccc(F)cc3)[nH]2)CC1	15.6 nM	<50%	<50%
CN1CCC(c2cc(-c3ccncc3)c(-c3ccoc3)[nH]2)CC1	26.3 nM	<50%	<50%
CC(=O)CN1CCC(c2cc(-c3ccncc3)c(-c3ccc(F)cc3)[nH]2)CC1	0.32 nM	<50%	<50%
OC1(CN2CCC(c3cc(-c4ccncc4)c(-c4ccc(F)cc4)[nH]3)CC2)CC1	1.1 nM	>=80%	>=80%
NCCCN1CCC(c2cc(-c3ccncc3)c(-c3ccc(F)cc3)[nH]2)CC1	0.046 nM	<50%	<50%
CN1CCC(c2cc(-c3ccncc3)c(-c3ccccc3)[nH]2)CC1	3.1 nM	–	–
Cc1c(C2CCN(C)CC2)[nH]c(-c2ccc(F)cc2)c1-c1ccncc1	1 nM	<50%	<50%
CN1CCC(c2cc(-c3ccncc3)c(-c3ccc(O)cc3)[nH]2)CC1	50 nM	<50%	<50%
